Source: ChEMBL document CHEMBL1275265, “Synthesis and biological evaluation of N-antipyrine-4-substituted amino-3-chloromaleimide derivatives” (Eur J Med Chem, 2010)
≈ marks a conversion by molar mass, not a printed value. Calls of active or inactive are those of the source. The rule behind the calls is not given here.

Experiments:
[1] = tested on: Salmonella typhimurium; test: Antibacterial activity against Salmonella Typhimurium ATCC 14028 at < 100 ug/mL by agar dilution method; format: functional, organism-based; settings: Salmonella enterica subsp. enterica serovar Typhimurium
Method in brief: (§1)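 Agar dilution on 1 mL Mueller-Hinton agar slants. Compounds were serially two-fold diluted in DMSO (final DMSO ≤2%) to give 10–100 µg/mL in the medium. Bacteria were grown on MHA at 35 °C for 24 h, suspended in 0.86% saline at 1.5 × 10^8 cell/mL (0.5 McFarland), and 1 µL was added per slant. Slants were incubated at 35 °C. Drug-free blank included; each assay run three times; MIC recorded.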

[2] = tested on: Candida albicans; test: Antifungal activity against Candida albicans ATCC 10231 by agar dilution method; format: functional, organism-based
Method in brief: (§2)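 Yeasts were grown on Sabouraud dextrose agar and adjusted to 1.0–5.0 × 10^6 cell/mL (0.5 McFarland). Agar dilution used 1 mL SDA slants holding two-fold DMSO dilutions of compound at 10–100 µg/mL, with final DMSO ≤2%. 1 µL of inoculum was added per slant, then incubated at 35 °C. Drug-free blank and ketoconazole positive control included; triplicate runs; MIC read.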

[3] = tested on: Mus musculus; test: Antinociceptive activity in Swiss mouse assessed as inhibition of acetic acid-induced abdominal contraction at 0.1 to 100 mg/kg, ip administered 30 mins before acetic acid challenge measured after 20 mins relative to control; format: functional, Abdominal cavity; settings: dose mg/kg 0.1-100; route intraperitoneal
Method in brief: (§3)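 Writhing dose-response in mice: compounds at 0.1–10 mg/kg and standard drugs at 10–100 mg/kg, i.p. in Tween 80/saline, 30 min before i.p. 0.6% acetic acid. Constrictions and stretches were counted for 20 min at 20–22 °C, with six to eight animals per group. ID50 (dose halving the response versus control) was given as geometric mean with 95% confidence limits.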

[4] = tested on: Nannizzia gypsea; test: Antifungal activity against Microsporum gypseum C115 by agar dilution method; format: functional
Method in brief: (§4)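 Filamentous fungi (hyalohyphomycetes, dermatophytes) were grown on SDA. Spore suspensions were set to 1.0–5.0 × 10^6 spores/mL by hemocytometer count. 1 µL was inoculated onto 1 mL SDA slants holding compound at 10–100 µg/mL (two-fold DMSO dilutions, final DMSO ≤2%), then incubated at 28–30 °C. Drug-free blank and ketoconazole control included; repeated three times; MIC determined.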

[5] = tested on: Mus musculus; test: Ratio of acetyl salicylic acid ID50 to compound ID50 for inhibition of acetic acid-induced abdominal contraction in ip dosed Swiss mouse; format: functional, Abdominal cavity
[6] = tested on: Mus musculus; test: Ratio of metamizole ID50 to compound ID50 for inhibition of acetic acid-induced abdominal contraction in ip dosed Swiss mouse; format: functional, Abdominal cavity
[7] = tested on: Aspergillus flavus; test: Antifungal activity against Aspergillus flavus ATCC 9170 by agar dilution method; format: functional, organism-based; method in brief: as §4
[8] = tested on: Aspergillus niger; test: Antifungal activity against Aspergillus niger ATCC 9092 by agar dilution method; format: functional, organism-based; method in brief: as §4
[9] = tested on: Rhizopus; test: Antifungal activity against Rhizopus CL35 by agar dilution method; format: functional; method in brief: as §4
[10] = tested on: Staphylococcus saprophyticus; test: Antibacterial activity against Staphylococcus saprophyticus ATCC 35552 at < 100 ug/mL by agar dilution method; format: functional, organism-based; method in brief: as §1
[11] = tested on: Trichophyton mentagrophytes; test: Antifungal activity against Trichophyton mentagrophytes ATCC 9972 by agar dilution method; format: functional; method in brief: as §4
[12] = tested on: Mus musculus; test: Antinociceptive activity in Swiss mouse assessed as inhibition of formalin-induced paw licking activity at 10 mg/kg, ip administered 30 mins before formalin challenge measured after 15 to 30 mins; format: functional; settings: route intraperitoneal
Method in brief: (§5)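 Formalin test in mice pretreated i.p. with vehicle or 10 mg/kg test agent 30 min before formalin injection. Animals were acclimatized 5 min in a glass cylinder with an angled mirror. Licking time was recorded for the early phase (0–5 min) and the late phase (15–30 min) after formalin. Values are mean ± S.E.M.; ANOVA with Dunnett's test.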

[13] = tested on: Enterobacter cloacae; test: Antibacterial activity against Enterobacter cloacae ATCC 35030 at < 100 ug/mL by agar dilution method; format: functional, organism-based; method in brief: as §1
[14] = tested on: Cryptococcus neoformans; test: Antifungal activity against Cryptococcus neoformans ATCC 32264 by agar dilution method; format: functional; method in brief: as §2
[15] = tested on: Mus musculus; test: Antinociceptive activity in Swiss mouse assessed as inhibition of formalin-induced paw licking activity at 10 mg/kg, ip administered 30 mins before formalin challenge measured after 5 mins; format: functional; settings: route intraperitoneal; method in brief: as §5
[16] = tested on: Streptococcus agalactiae; test: Antibacterial activity against Streptococcus agalactiae ATCC 13813 at < 100 ug/mL by agar dilution method; format: functional; method in brief: as §1
[17] = tested on: Aspergillus fumigatus; test: Antifungal activity against Aspergillus fumigatus ATCC 26934 by agar dilution method; format: functional; method in brief: as §4
[18] = tested on: Mus musculus; test: Antinociceptive activity in ip dosed Swiss mouse assessed as inhibition of acetic acid-induced abdominal contraction administered 30 mins before acetic acid challenge measured after 20 mins; format: functional; settings: Abdominal cavity, read-out: ID50 (the source's name); method in brief: as §3
[19] = tested on: Staphylococcus aureus; test: Antibacterial activity against Staphylococcus aureus ATCC 6538P at < 100 ug/mL by agar dilution method; format: functional, organism-based; method in brief: as §1
[20] = tested on: Microsporum canis; test: Antifungal activity against Microsporum canis C112 by agar dilution method; format: functional, organism-based; method in brief: as §4
[21] = Toxicity in Artemia salina assessed as mortality after 24 hrs; format: organism-based; settings: in vivo
Method in brief: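 Artemia salina hatched at pH 9.0 (Na2CO3), 25 °C, strong aeration, continuous light (2000 Lux). Phototropic nauplii were collected about 12 h after hatching, and groups of 10 were exposed per well to various compound concentrations for 24 h. Survivors were counted and % deaths calculated.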

[22] = tested on: Bacillus cereus; test: Antibacterial activity against Bacillus cereus ATCC 14579 at < 100 ug/mL by agar dilution method; format: functional; method in brief: as §1
[23] = tested on: Escherichia coli; test: Antibacterial activity against Escherichia coli ATCC 11775 at < 100 ug/mL by agar dilution method; format: functional, organism-based; method in brief: as §1
[24] = tested on: Trichophyton rubrum; test: Antifungal activity against Trichophyton rubrum C137 by agar dilution method; format: functional; method in brief: as §4
[25] = tested on: Proteus mirabilis; test: Antibacterial activity against Proteus mirabilis ATCC 25933 at < 100 ug/mL by agar dilution method; format: functional, organism-based; method in brief: as §1
[26] = tested on: Pseudomonas aeruginosa; test: Antibacterial activity against Pseudomonas aeruginosa ATCC 27853 at < 100 ug/mL by agar dilution method; format: functional, organism-based; method in brief: as §1
[27] = tested on: Pichia kudriavzevii; test: Antifungal activity against Candida krusei ATCC 6582 by agar dilution method; format: functional, organism-based; method in brief: as §2
[28] = tested on: Mus musculus; test: Antinociceptive activity in Swiss mouse assessed as inhibition of acetic acid-induced writhing at 10 mg/kg, ip administered 30 mins before acetic acid challenge measured after 20 mins relative to control; format: functional; settings: route intraperitoneal
Method in brief: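 Mice were given 10 mg/kg i.p. in Tween 80/0.9% NaCl (Tween ≤5%) 30 min before i.p. 0.6% acetic acid, at 20–22 °C. Abdominal constrictions plus hind-limb stretching were counted cumulatively over 20 min in individual funnels. Groups of six, randomized and blinded. Inhibition was calculated versus vehicle controls (10 ml/kg i.p.); ANOVA with Dunnett's test.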

[29] = tested on: Bacillus subtilis; test: Antibacterial activity against Bacillus subtilis ATCC 23858 at < 100 ug/mL by agar dilution method; format: functional, organism-based; method in brief: as §1
[30] = tested on: Mus musculus; test: Ratio of compound to acetyl salicylic acid activity against formalin-induced paw licking activity in Swiss mouse at 10 mg/kg, ip administered 30 mins before formalin challenge measured after 15 to 30 mins; format: functional; settings: route intraperitoneal
[31] = tested on: Staphylococcus aureus; test: Antibacterial activity against Staphylococcus aureus ATCC 6538P by agar dilution method; format: functional
[32] = species: Mus musculus; test: Antinociceptive activity in mouse assessed as inhibition of acetic acid-induced writhing; format: functional; settings: read-out: ID50 (the source's name)

Row | SMILES | Activity [1] | Activity [2] | inhibition (INH) [3] [%] | MIC [4] [µg/mL] | Ratio [5] | Ratio [6] | Activity [10] | inhibition in vivo at 10 mg/kg [12] [%] | Activity [13] | inhibition in vivo at 10 mg/kg [15] [%] | Activity [16] | ED50 [18] [µmol/kg] | Activity [19] | LC50 at 24 h [21] [µg/mL] | Activity [22] | Activity [23] | Activity [25] | Activity [26] | inhibition in vivo at 10 mg/kg [28] [%] | Activity [29] | also measured
1 | Cc1c(N2C(=O)C(Cl)=C(Nc3ccc(Br)cc3)C2=O)c(=O)n(-c2ccccc2)n1C | inactive | Active | 97.5 | > 100 | 233 | 284 | inactive | 22.5 | inactive | 11.4 | inactive | 0.57 | inactive | > 1000 | inactive | inactive | inactive | inactive | 97.5 | inactive | Activity [7]: Active; Activity [8]: Active; MIC [9]: 100 µg/mL (≈ 205 µM); MIC [11]: > 100 µg/mL; MIC [14]: > 100 µg/mL; MIC [17]: > 100 µg/mL; Activity [20]: Active; MIC [24]: > 100 µg/mL; Activity [27]: Active
2 | Cc1c(N2C(=O)C(Cl)=C(Nc3ccc(F)cc3)C2=O)c(=O)n(-c2ccccc2)n1C | inactive | Active | 96.7 | 100 (≈ 234 µM) | 182 | 222 | inactive | 4.5 | inactive | 28.9 | inactive | 0.73 | inactive | > 1000 | inactive | inactive | inactive | inactive | 93.2 | inactive | Activity [7]: Active; Activity [8]: Active; MIC [9]: > 100 µg/mL; MIC [11]: > 100 µg/mL; MIC [14]: > 100 µg/mL; MIC [17]: > 100 µg/mL; Activity [20]: Active; MIC [24]: > 100 µg/mL; Activity [27]: Active
3 | Cc1c(N2C(=O)C(Cl)=C(Nc3ccc(Cl)c([N+](=O)[O-])c3)C2=O)c(=O)n(-c2ccccc2)n1C | inactive |  | 98.5 |  | 103 | 126 | inactive | 49 | inactive | 19.6 | inactive | 1.29 | inactive | 94.2 (≈ 193 µM) | inactive | inactive | inactive | inactive | 98.5 | inactive | Ratio [30]: 6
4 | Cc1c(N2C(=O)C(Cl)=C(Cl)C2=O)c(=O)n(-c2ccccc2)n1C | inactive |  | 99 |  |  |  | inactive |  | inactive |  | inactive | 10.8 | inactive |  | inactive | inactive | inactive | inactive | 99 | inactive | MIC [31]: 250 µg/mL (≈ 710 µM); ED50 [32]: 10.8 µmol/kg
5 | Cc1c(N2C(=O)C(Cl)=C(Nc3ccc(Cl)cc3)C2=O)c(=O)n(-c2ccccc2)n1C | inactive |  | 97.4 |  | 33 |  | inactive | 29.3 | inactive | 28.2 | inactive | 4.05 | inactive | > 1000 | inactive | inactive | inactive | inactive | 97.4 | inactive | 
